The source of these data is the EternaBench riboswitch data.

The test system of data set [1] is MS2 coat protein. The data set is described as follows: apparent Kd, MS2 coat protein; higher = weaker binding; RNA-MaP array; theophylline 2 mM where present. An outline of the steps: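 Designs were transcribed by stalled E. coli RNA polymerase on Illumina sequencing-chip clusters. They were titrated with SNAP-549-labelled MS2 coat protein from 0.7 or 1.5 nM, doubling to 3 µM, in 100 mM Tris-HCl pH 7.5, 80 mM KCl, 4 mM MgCl2, BSA, DTT, yeast tRNA and Tween-20, without and then with constant ligand. The apparent Kd is the median of filtered per-cluster fits after normalisation of green signal to red-channel RNA signal and control-cluster median Fmax.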

Data set [2] relates to MS2 coat protein. Put plainly: apparent Kd, MS2 coat protein; higher = weaker binding; RNA-MaP array. An outline of the steps: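 Apparent Kd is the median of per-cluster binding-curve fits for designed RNAs transcribed from sequenced DNA templates on an Illumina sequencing chip. The RNAs were incubated at room temperature with fluorescently labeled MS2 coat protein at 1.5 nM to 3 μM, with or without input ligand, and designs measured on fewer than 10 clusters were excluded.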

Setting [3] is: designed as: ON switch for theophylline, no ligand.
[4] abbreviates: ligand present: theophylline, designed as: ON switch for theophylline.
Setting [5] is: designed as: OFF switch for theophylline, no ligand.
[6] abbreviates: ligand present: theophylline, designed as: OFF switch for theophylline.
Setting [7] is: designed as: OFF switch for flavin mononucleotide, no ligand.
[8] abbreviates: ligand present: flavin mononucleotide, designed as: OFF switch for flavin mononucleotide.
The mark [9] stands for this setting: designed as: ON switch for flavin mononucleotide, no ligand.
Setting [10] is: ligand present: flavin mononucleotide, designed as: ON switch for flavin mononucleotide.

In general, apparent Kd refers to a dissociation constant that holds for the conditions of the assay. For the sequence “CGAUCUUUCGAAAGAAGGAUCGAUUCUGAUACCAGAGACGAAAGUCUCCCUUGGCAGCAGUGCCAACAUGAGGAUCACCCAUGUA”, the “apparent Kd” value in the data set on MS2 coat protein [1] (setting [3]) worked out at 22.4 nM; in the data set on MS2 coat protein [1] (setting [4]), 21.3 nM.
On the same counts, the results for “UCUUACUUGGUAGAUACCAGCGUGUUAUCUUUCUUUUGACAUGAGGAUCACCCAUGUAUAUGCCCUUGGCAGCUGCAUAGUGUGU” are 34.9 nM and 35.1 nM.
For “UCUUGGUCCGCAAGGACCGUGAGUUGCGAUACCAGCACGGUAACGUGCCCUUGGCAGCGCACAUGAGGAUCACCCAUGUGGUGUU”, the “apparent Kd” value in the data set on MS2 coat protein [1] (setting [5]) turned out to be 281 nM; in the data set with MS2 coat protein [1] (setting [6]) it was 318 nM.
On to “AGAAUACAUGUUUUAAUACGGUUUACUGAUACCAGUGUAUCUAUUCACCCUUGGCAGCAGAGACAUGAGGAUCACCCAUGUAUUA”, for which the “apparent Kd” value in the data set with MS2 coat protein [1] (setting [5]) stood at 38.8 nM; in the data set on MS2 coat protein [1] (setting [6]) it was 55.2 nM.
With “GGAUAGAUAGGAGAUACCAGAUACAUAAACAUGAGGAUCACCCAUGUGUCUGCACUAAGUAUCCCUUGGCAGCUCGGAGAUCUGA”, the “apparent Kd” value stood at 17.6 nM in the data set with MS2 coat protein [1] (setting [3]) and 15 nM in the data set on MS2 coat protein [1] (setting [4]).
Turning to “UCACAUGAGGAUCACCCAUGUACAGGCGAUACCAGCCGUACAUUGGGCCCUUGGCAGCGCAUCGAGACCUUUAUAAGCACCUCGG”, the “apparent Kd” value in the data set on MS2 coat protein [1] (setting [3]) was 49.9 nM; in the data set on MS2 coat protein [1] (setting [4]), 298 nM.
In the case of “UGCGAUUGCUCAGAUACCAGACAUGAGGAUCACCCAUGUACCAAGGUAAAGAAAUAACGUGUCCCUUGGCAGCUGAGCAAUCGCU”, the “apparent Kd” value came out at 10.2 nM with MS2 coat protein [1] (setting [5]) and 98.4 nM in the data set with MS2 coat protein [1] (setting [6]).
With “AUGUCAUUGGUGUAGCUGUGAAAUGGCGAUACCAGCGUGGAAACACGCCCUUGGCAGCGCCAAAACAUGAGGAUCACCCAUGUUA”, the entries for the “apparent Kd” value with MS2 coat protein [1] (setting [5]) and in the data set on MS2 coat protein [1] (setting [6]) were 87.6 nM and 272 nM, respectively.
For “ACUAGUUGUGCAGAUACCAGACAUGAGGAUCACCCAUGUUUGGGAUGUUCGCAUCUUCCUGUCCCUUGGCAGCUGUACAUCUAGA”, the “apparent Kd” value in the data set with MS2 coat protein [1] (setting [5]) was found to be 82.5 nM; in the data set on MS2 coat protein [1] (setting [6]), 44.6 nM.
On the same counts, the results for “AGACAUGAGGAUCACCCAUGUAGCAUGGAUACCAGAUGUAGAUUUGUCCCUUGGCAGCUGUGGUAAAGUGAUGCAUUGCUCCUAG” are 45.2 nM and 45.2 nM.
On the same counts, the results for “AGACAUGAGGAUCACCCAUGUAGCACGGAUACCAGAUCCAGAUUUAUCCCUUGGCAGCUGUGGUACAGCGUUGCAACGCUCCUAG” are 18.8 nM and 29.4 nM.
For “GGCCUUGCGGGCGCCCGCAAGGCCGCGGAUACCAGCGAGGUCCAUCGCCCUUGGCAGCCGAACAUGAGGAUCACCCAUGUCGGUU”, the “apparent Kd” value in the data set on MS2 coat protein [1] (setting [3]) was found to be 11 nM; with MS2 coat protein [1] (setting [4]), 13.4 nM.
With “AAUUGCGUUGGUGAGGCGGUUAAUGGCGAUACCAGCGUGGAAACACGCCCUUGGCAGCGCCAAAACAUGAGGAUCACCCAUGUUA”, the “apparent Kd” value with MS2 coat protein [1] (setting [5]) turned out to be 73.5 nM; in the data set on MS2 coat protein [1] (setting [6]), 200 nM.
Consider “UGCAGAGAUUGAGGAUAUGUAGUCGAACAUGAGGAUCACCCAUGUUUGGUCCUUCUACACACGGCACAGAAGGCAAGAAAGAGC”, for which the “apparent Kd” value in the data set on MS2 coat protein [2] (setting [7]) came out at 15.1 nM; in the data set on MS2 coat protein [2] (setting [8]), 24.3 nM.
Turning to “GCAAAGAAAGCAGUGUAAACAUGAGGAUCACCCAUGUGAUGGAGAAGGUAUAGGCUGGUCGUAUAUAAGGAUAUCCUAAGCAAA”, the “apparent Kd” value in the data set on MS2 coat protein [2] (setting [9]) stood at 18.6 nM; in the data set with MS2 coat protein [2] (setting [10]), 17.6 nM.
For “ACAUCUUGUACGGCCGCCACUAACAGAUUCAGCGUCGGAGCCAACUACAUGAGGAUCACCCAUGUUAGGACCGGGUACUGUCCAC”, the “apparent Kd” value in the data set with MS2 coat protein [2] (designed as: OFF switch for tryptophan, no ligand) is 17.7 nM; in the data set with MS2 coat protein [2] (ligand present: tryptophan, designed as: OFF switch for tryptophan) it was 34.9 nM.
Regarding “CAUUUACAUGAGGAUCACCCAUGUUAUUCUACCCAAGGAUAUCGGGAAAGUAGAACAAGUCGAGAAGGUGGUGCGC”, the “apparent Kd” value with MS2 coat protein [2] (setting [9]) turned out to be 29.5 nM; in the data set with MS2 coat protein [2] (setting [10]), 25.6 nM.
Take “GCUGCUCAUCAAAACUGGACAUGAGGAUCACCCAUGUCUUUGCAGGAUAUUGAUCGUCAGUACAUCAAGAAGGGCACGCGGCAA”: the “apparent Kd” value in the data set with MS2 coat protein [2] (setting [9]) was 12.9 nM; in the data set with MS2 coat protein [2] (setting [10]), 9.89 nM.
For the sequence “AAGCGACGUGACGCCUACAUGAGGAUCACCCAUGUAUGAAACAGAAGGUCCCGGAACCUUUACCGGAAGGAUAUGUAUCGUGCU”, the “apparent Kd” value is 9.18 nM in the data set on MS2 coat protein [2] (setting [7]) and 7.78 nM in the data set with MS2 coat protein [2] (setting [8]).
